pIC50: −log10 of the molar value.
How the values were obtained:
[1] = Metabolic stability in human liver microsomes after 30 mins by LC-MS/MS analysis; type: ADME, Microsome; conditions: read-out: Stability
Outline: (§1)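 Compounds were incubated with mouse or human liver microsomal preparation for 30 min at 37 °C. The reaction was stopped with CH3CN. Unmetabolized compound was quantified by LC-MS/MS in MRM mode and reported as percent remaining. Replicates n ≥ 2, mean values given.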

[2] = Metabolic stability in mouse liver microsomes after 30 mins by LC-MS/MS analysis; type: ADME, Microsome; conditions: read-out: Stability; outline: as §1
Histone deacetylase 3 = Histone deacetylase 3 (Homo sapiens, UniProt O15379); assay: Inhibition of HDAC3 (unknown origin)
Mus musculus = assay: Cmax in CD1 mouse at 15 mg/kg, po; conditions: mouse, in vivo
Histone deacetylase 2 = Histone deacetylase 2 (Homo sapiens, UniProt Q92769); assay: Inhibition of HDAC2 (unknown origin)
[3] = biological target: T1, Protein deacetylase HDAC6 (Homo sapiens, UniProt Q9UBN7); assay: Inhibition of HDAC6 (unknown origin)
T1 sequence (Q9UBN7 whole entry): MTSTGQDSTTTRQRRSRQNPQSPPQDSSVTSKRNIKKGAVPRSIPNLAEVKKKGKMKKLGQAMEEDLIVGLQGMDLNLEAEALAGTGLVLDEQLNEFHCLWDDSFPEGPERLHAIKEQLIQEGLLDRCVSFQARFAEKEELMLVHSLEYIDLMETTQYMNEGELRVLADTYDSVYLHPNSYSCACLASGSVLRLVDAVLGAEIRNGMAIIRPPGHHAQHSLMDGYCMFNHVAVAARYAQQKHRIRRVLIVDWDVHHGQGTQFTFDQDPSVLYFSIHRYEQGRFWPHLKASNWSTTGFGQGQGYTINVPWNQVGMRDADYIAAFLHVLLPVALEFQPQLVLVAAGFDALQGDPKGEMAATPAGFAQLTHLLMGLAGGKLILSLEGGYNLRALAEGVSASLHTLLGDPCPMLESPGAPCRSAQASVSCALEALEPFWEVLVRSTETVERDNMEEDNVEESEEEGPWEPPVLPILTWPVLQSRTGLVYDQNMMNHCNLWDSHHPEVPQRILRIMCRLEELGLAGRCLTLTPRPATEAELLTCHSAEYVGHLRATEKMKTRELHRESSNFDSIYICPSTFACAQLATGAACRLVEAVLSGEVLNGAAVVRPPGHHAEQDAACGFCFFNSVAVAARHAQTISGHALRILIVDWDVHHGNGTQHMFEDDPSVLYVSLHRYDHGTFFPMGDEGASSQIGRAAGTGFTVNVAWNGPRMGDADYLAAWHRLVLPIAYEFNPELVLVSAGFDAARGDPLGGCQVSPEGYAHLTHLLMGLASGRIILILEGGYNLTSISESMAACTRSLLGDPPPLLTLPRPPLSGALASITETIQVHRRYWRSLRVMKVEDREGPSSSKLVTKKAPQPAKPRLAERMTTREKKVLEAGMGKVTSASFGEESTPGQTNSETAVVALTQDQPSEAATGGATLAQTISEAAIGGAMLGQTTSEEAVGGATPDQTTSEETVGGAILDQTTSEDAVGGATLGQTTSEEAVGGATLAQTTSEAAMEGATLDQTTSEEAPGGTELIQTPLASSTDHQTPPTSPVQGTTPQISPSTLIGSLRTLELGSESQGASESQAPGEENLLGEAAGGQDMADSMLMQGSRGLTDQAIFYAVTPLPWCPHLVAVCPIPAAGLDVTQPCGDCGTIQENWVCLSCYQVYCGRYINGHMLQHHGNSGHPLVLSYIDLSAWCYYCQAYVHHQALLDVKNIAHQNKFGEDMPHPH

[4] = Oral bioavailability in CD1 mouse at 15 mg/kg; conditions: in vivo
[5] = Permeability from apical to basolateral side across human Caco2 cells after 2 hrs by LC-MS analysis; type: ADME, cell-based; conditions: Caco-2, read-out: permeability
[6] = biological target: Voltage-gated inwardly rectifying potassium channel KCNH2 (Homo sapiens, UniProt Q12809); assay: Displacement of [3H]astemizole from human ERG channel transfected in HEK293 cells after 60 mins by liquid scintillation counting analysis; type: cell-based
Chain of Voltage-gated inwardly rectifying potassium channel KCNH2 (Q12809 whole entry): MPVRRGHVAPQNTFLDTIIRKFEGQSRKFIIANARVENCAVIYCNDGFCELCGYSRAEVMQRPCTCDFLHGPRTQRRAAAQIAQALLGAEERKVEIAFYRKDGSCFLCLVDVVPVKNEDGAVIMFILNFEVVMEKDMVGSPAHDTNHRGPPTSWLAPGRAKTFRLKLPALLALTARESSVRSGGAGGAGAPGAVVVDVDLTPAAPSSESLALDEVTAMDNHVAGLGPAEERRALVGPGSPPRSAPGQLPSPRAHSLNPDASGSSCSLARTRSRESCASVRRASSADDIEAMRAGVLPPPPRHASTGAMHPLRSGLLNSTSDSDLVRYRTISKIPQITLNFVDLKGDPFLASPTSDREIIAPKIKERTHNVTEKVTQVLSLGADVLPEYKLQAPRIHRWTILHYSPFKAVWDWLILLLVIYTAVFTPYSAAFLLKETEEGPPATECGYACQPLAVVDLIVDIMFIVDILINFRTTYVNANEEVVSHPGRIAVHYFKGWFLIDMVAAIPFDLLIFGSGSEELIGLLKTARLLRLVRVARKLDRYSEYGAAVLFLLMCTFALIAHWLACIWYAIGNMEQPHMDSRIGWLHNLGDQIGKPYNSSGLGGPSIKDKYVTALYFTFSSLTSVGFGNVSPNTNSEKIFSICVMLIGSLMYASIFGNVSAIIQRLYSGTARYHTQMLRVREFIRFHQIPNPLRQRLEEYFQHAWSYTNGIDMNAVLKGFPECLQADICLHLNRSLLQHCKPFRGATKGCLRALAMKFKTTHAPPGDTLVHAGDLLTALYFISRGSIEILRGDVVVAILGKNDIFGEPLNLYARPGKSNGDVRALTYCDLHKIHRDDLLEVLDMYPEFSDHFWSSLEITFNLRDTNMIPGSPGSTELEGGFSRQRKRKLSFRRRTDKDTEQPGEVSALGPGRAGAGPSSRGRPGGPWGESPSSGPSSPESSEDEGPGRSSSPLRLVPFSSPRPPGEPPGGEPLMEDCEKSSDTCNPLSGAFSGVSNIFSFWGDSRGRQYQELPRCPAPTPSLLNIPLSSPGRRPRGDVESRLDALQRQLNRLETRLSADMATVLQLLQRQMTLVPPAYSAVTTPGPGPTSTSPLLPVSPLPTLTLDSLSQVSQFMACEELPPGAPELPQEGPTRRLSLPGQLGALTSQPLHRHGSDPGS

Chain of Histone deacetylase 2 (Q92769 whole entry): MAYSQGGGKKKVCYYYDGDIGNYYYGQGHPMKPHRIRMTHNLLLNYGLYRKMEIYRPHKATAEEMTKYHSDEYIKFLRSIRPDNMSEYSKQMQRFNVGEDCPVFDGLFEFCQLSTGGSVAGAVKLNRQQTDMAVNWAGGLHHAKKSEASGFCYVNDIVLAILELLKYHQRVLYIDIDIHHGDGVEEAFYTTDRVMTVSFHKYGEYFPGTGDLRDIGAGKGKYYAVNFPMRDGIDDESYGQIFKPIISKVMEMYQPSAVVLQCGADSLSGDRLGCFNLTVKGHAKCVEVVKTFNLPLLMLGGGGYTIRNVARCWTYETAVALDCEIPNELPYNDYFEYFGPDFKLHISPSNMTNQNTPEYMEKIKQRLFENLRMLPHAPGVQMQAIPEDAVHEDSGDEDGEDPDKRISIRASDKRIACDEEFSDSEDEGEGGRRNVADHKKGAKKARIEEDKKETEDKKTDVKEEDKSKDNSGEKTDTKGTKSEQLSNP
Chain of Histone deacetylase 3 (O15379 whole entry): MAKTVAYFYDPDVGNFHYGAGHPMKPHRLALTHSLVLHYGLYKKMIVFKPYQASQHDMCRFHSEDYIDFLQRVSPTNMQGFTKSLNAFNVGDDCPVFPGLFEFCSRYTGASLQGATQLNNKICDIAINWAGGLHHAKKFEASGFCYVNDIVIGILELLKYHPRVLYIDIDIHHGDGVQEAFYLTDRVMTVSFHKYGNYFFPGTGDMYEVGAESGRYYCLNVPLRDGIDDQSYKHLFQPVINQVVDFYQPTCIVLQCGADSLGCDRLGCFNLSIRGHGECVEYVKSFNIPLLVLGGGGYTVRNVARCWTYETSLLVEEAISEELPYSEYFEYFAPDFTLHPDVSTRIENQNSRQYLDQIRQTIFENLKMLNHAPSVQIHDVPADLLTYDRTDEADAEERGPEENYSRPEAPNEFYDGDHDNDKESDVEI

remaining at 0.5 h [1]: 55%
remaining at 0.5 h [2]: 32%
pIC50 (Histone deacetylase 3): 7.19
Cmax (Mus musculus): 823 nM
pIC50 (Histone deacetylase 2): 6.57
pIC50 [3]: 6.99
bioavailability [4]: 31.5%
Papp A→B at 2 h [5]: 5.6 ×10⁻⁶ cm/s
Compound: O=C(/C=C/c1ccc2c(c1)C(=O)CC1(CCN(Cc3ccccc3)CC1)O2)NO
pIC50 [6]: 5.42
